# Compounds with a hit are over-represented: about 4.7% of the library has one in this group of screens.
# MC4R antag cAMP: MC4R antagonists of cAMP signaling, primary screen, cell-based, TR-FRET, antagonist arm of biased-ligand search | Melanocortin receptor 4 (Homo sapiens), P32245 | MC4R-expressing cells, MTII-stimulated cAMP, LANCE TR-FRET | inhibition, % at 6.5 µM | hit rate 0.48% among 360,000 | AID 540295, 2011;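 active = inhibition above its plate's cutoff, the mean of tested wells on that plate plus 3 SD, cut at about 29% in these data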
#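 Material: U2OS-MC4R stable cell line | Reagent: Melanotan II challenge after compound preincubation | Doses: One concentration, 6.5 µM nominal | Incubation: 30-min compound preincubation, 1-h Melanotan II challenge, 1-h detection, room temperature | Signal: TR-FRET cAMP assay | Replicates: One well per compound, no replicates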
# AHR act: AHR activators, primary screen, cell-based, luminescence, luciferase reporter, human; activation, % at 5 µM; AHR-responsive luciferase reporter cells; hit rate 2.5% among 320,000; AID 2796, 2010; Aryl hydrocarbon receptor (Homo sapiens), P35869; in the data active = activation above about 47%
# m5-HT2A agonist: mouse Htr2a agonists via beta-arrestin recruitment, primary screen, cell-based, luminescence; activation, % at 7.6 µM; hit rate 0.66% among 360,000; CHO-K1 mHTR2A beta-arrestin complementation; percent of 30 µM serotonin response; 5-hydroxytryptamine receptor 2A (Mus musculus), P35363;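 active = activation above a run cutoff, the mean activation of all tested compounds plus 3 SD, cut at about 14% in these data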
# Target sequence (P35363 whole entry, looked up): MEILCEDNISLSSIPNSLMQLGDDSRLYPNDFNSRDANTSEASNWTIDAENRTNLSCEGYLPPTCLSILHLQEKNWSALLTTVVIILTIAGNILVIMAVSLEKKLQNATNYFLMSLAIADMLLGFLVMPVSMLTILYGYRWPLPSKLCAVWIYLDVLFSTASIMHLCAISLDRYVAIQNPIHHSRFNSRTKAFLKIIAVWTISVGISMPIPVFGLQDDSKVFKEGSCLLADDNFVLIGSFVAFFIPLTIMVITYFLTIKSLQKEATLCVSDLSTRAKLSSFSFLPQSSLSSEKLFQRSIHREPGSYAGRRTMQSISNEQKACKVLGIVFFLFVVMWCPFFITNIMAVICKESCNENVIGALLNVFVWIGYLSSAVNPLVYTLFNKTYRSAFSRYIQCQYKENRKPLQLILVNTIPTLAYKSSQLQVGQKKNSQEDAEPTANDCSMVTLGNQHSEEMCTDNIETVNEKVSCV
# FXN GAA850 act: FXN promoter activators, primary screen, cell-based, luciferase luminescence, HEK293 lucGAA850; HEK293 lucGAA850 FXN promoter luciferase reporter, 24 h; percent of 10 µM SAHA response; activation, % at 6 µM; hit rate 0.56% among 360,000;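 active = activation above the average of all compounds screened plus 3 SD, cutoff fixed separately per campaign, cut at about 7.5% in these data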
# MC4R ag barr: MC4R agonists recruiting beta-arrestin, primary screen, cell-based, luminescence, agonist arm of biased-ligand search. AID 540308, 2011. activation, % at 8.9 µM. Melanocortin receptor 4 (Homo sapiens), P32245. hit rate 0.98% among 360,000. U2OS MC4R beta-arrestin complementation; percent of melanotan II response, DMSO zero;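 active = activation above a per-plate cutoff, the mean activation of sample wells on that plate plus 3 SD, cut at about 8% in these data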
# MOR ag counter: OPRM1 agonists via beta-arrestin recruitment, confirmation, counter-screen for mouse HTR2A agonist project, cell-based, luminescence, single concentration | U2OS OPRM1 beta-arrestin PathHunter; DMSO 0%, DAMGO 9.3 µM 100% | hit rate 5.3% among 2,300 | activation, % at 9.3 µM | shares compounds with m5-HT2A agonist;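 active = mean activation above the mean of DMSO-only wells plus 3 SD, cut at about 0.5% in these data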
# m5-HT2A ag conf: mouse HTR2A agonists, beta-arrestin recruitment, confirmation, cell-based, luminescence, CHO-K1 PathHunter, triplicate | DMSO 0%, 30 µM serotonin 100% | activation, % at 7.6 µM | shares compounds with m5-HT2A agonist | hit rate 19% among 2,300;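 active = mean activation across triplicates above the hit threshold derived in the original primary screen, cut at about 15% in these data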
# Numbers stand for hits; 0 = inactive; - = no result given.
SMILES,MC4R antag cAMP,AHR act,m5-HT2A agonist,FXN GAA850 act,MC4R ag barr,MOR ag counter,m5-HT2A ag conf
CN1C(=O)CCS(=O)(=O)C1c1ccc(Cl)c(Cl)c1 (stereo not drawn),0,-,0,0,0,-,-
C[C@H](CO)N1C[C@H](C)[C@H](CN(C)C(=O)Cc2ccncc2)Oc2ncc(Br)cc2C1=O,0,-,0,0,0,-,-
Cc1cc(CSc2nc(C)cc(=O)[nH]2)c2ncccc2c1,0,0,16,0,0,0,0
COc1ccc(NC(=S)Nc2ccc3nccnc3c2)cc1,0,0,0,0,0,-,-
O=C(CSc1n[nH]c(=O)n1C1CC1)NCc1ccccc1,0,0,15,0,0,0,0
COc1ccc(O)c(/C=N/Nc2nc3ccccc3[nH]2)c1,0,0,0,0,0,-,-
CCn1nnnc1SCC(=O)N1c2ccccc2Sc2ccccc21,0,0,0,0,0,-,-
CC(C)(C)NC(=O)C(c1cc2ccccc2o1)n1c(=O)c(-c2ccco2)nc2ccccc21 (stereo not drawn),-,-,16.2,-,-,0,0
O=c1c2ccccc2c2ccccc2c(=O)n1Nc1ccccc1,0,-,19.6,0,0,0,0
CNC(=O)c1ccc(CNC(=O)OCC(F)(F)F)cc1,0,0,25.3,0,0,0,0
COc1ccc(-c2nnc(SCC(=O)N3CCCC3=O)n2N)cc1OC,0,0,0,0,0,-,-
NC(=O)NC(CC(=O)OCC(=O)Nc1nnc(-c2ccccc2)o1)c1ccc(Cl)cc1 (stereo not drawn),0,-,0,0,0,-,-
CC1(C)CC[C@]2(C(=O)O[C@@H]3O[C@H](CO)[C@@H](O)[C@H](O)[C@H]3O)CC[C@]3(C)C(=CCC4[C@@]5(C)CC[C@H](O[C@@H]6O[C@H](C(=O)O)[C@@H](O[C@H]7OC[C@@H](O)[C@@H](O)[C@@H]7O)[C@H](O)[C@H]6O)C(C)(C)C5CC[C@]43C)[C@@H]2C1 (stereo partly drawn),0,0,0,0,0,-,-
C=CCNC(=O)/C(C#N)=C/c1c(N2CCN(c3cccc(Cl)c3)CC2)nc2c(C)cccn2c1=O,0,0,20,0,0,0,0
O=C(Nc1cc(C(F)(F)F)ccc1N1CCCC1)C1CCCO1 (stereo not drawn),0,0,0,0,0,-,-
Cc1cccc(-n2ncc3c2CCCC3NC(=O)C2(C(N)=O)CC2)c1C (stereo not drawn),0,0,15,0,0,0,0
CCOc1ccc2nc(NC(=O)c3ccco3)sc2c1,0,0,0,0,0,-,-
COc1ccc(NC(=O)Nc2ccc3c(c2)C(=O)N([C@H](C)CO)C[C@H](C)[C@@H](CN(C)S(=O)(=O)c2ccc(F)cc2)O3)cc1,0,0,18,0,0,0,0
CCOC(=O)C1CCN(CC(C)(C)NS(=O)(=O)c2ccc(C)cc2)CC1,0,0,20,0,0,0,0
Cc1ccc(C)c(-n2c(CNc3ccc(F)cc3)nnc2SCC(N)=O)c1,0,0,18.3,0,0,0,0
CCn1c(SCC(=O)Nc2ccc(OC)c(OC)c2)nc2c(c1=O)SCC2,0,0,17.2,0,0,0,0
Cc1ccncc1CNC(=O)c1ccccc1,0,-,16,0,0,0,0
COc1ccc(S(=O)(=O)NCc2csc(-c3cccnc3)n2)cc1,0,0,17.4,0,0,0,0
COC(=O)[C@@H]1C[C@@]2(O)[C@H](O)[C@H](O)[C@H](O)C[C@H]2N1CC(c1ccccc1)c1ccccc1,0,0,20,0,0,0,0
Cc1ccc(S(=O)(=O)NCCN(CCNS(=O)(=O)c2ccc(C)cc2)S(C)(=O)=O)cc1,0,0,24.2,0,0,0,0
SMILES,MC4R antag cAMP,AHR act,m5-HT2A agonist,FXN GAA850 act,MC4R ag barr,MOR ag counter,m5-HT2A ag conf
O=C(CCS(=O)(=O)c1ccccc1)Nc1nc2c(s1)COc1ccccc1-2,0,62.7,22.1,0,0,0,0
O=C(COC(=O)c1nc(Cl)ccc1Cl)NCc1ccc(Cl)cc1,0,0,0,0,0,-,-
Cc1cc2nc(C)c(Cl)c(=O)n2[nH]1,0,0,0,0,0,-,-
Cc1ccc(C)n1-c1ccccc1N,-,0,-,-,-,-,-
CCCC(=O)Nc1cccc(-c2nc3ccccc3c(=O)o2)c1,0,0,15.0,0,0,0,0
COc1ccc(OCC(=O)N2CCCC(Nc3ccc(C)c(C)c3)C2)cc1 (stereo not drawn),0,-,0,0,0,-,-
CN(C)/N=C1\C(=O)N(CN2CCN(c3ccccc3)CC2)c2ccccc21,0,0,21.8,0,0,0,0
CC(C)(C)NC(=O)COc1ccc(CNCc2ccccn2)cc1,0,0,15,0,0,0,0
CN(c1ccccc1C(=O)Nc1ccccc1C(=O)NCc1ccco1)S(C)(=O)=O,0,0,14,0,0,0,0
O=C(NC1(C(F)(F)F)NC(=O)N(c2ccc(F)cc2)C1=O)c1cccs1 (stereo not drawn),0,0,18.2,0,0,0,0
CCCNC(=O)C1(C)CCCN(C(=O)c2ccc(OC(F)F)cc2)C1 (stereo not drawn),0,-,0,0,0,-,-
O=C(CNc1cccc([N+](=O)[O-])c1)N/N=C/c1ccc([N+](=O)[O-])o1,0,0,0,0,0,-,-
O=C(Nc1cccc2nsnc12)c1ccc(-c2cccc(Cl)c2)o1,0,52.1,15.7,0,0,0,0
Cc1cccc(N2CCN(C(=S)Nc3ccc4nc(N5CCOCC5)cc(C)c4c3)CC2C)c1 (stereo not drawn),0,0,16.1,0,0,0,0
CC(C)CNC(=O)C1(C)CCN1C(=O)c1ccc(C(C)(C)C)cc1 (stereo not drawn),0,-,0,0,0,-,-
O=C(c1ccc(-n2cncn2)c2ccoc12)N1CCOCC1,0,-,0,0,0,-,-
Cc1ccc2c(c1)N(S(=O)(=O)c1ccc3c(c1)NC(=O)CC(=O)N3)CCO2,0,0,0,0,0,-,-
Cn1nc(C(C)(C)C)cc1C(=O)NCc1ccc2c(c1)OCO2,0,0,0,0,0,-,-
CCN(Cc1ccccc1)N=Nc1ccccc1,0,-,0,0,0,-,-
Cn1c(SCC(=O)Nc2ccc(Cl)cc2)nnc1C1CC1,0,0,0,0,0,-,-
O=C(Nc1ccc2snnc2c1)N1CCSCC1,0,0,17.3,0,0,0,0
